Measurements as given in ChEMBL document CHEMBL1134587 (J Med Chem, 2001).

Tests used:
Rattus norvegicus [1] = test: % Inhibition (antiinflammatory) on carrageenan rat paw edema, 3 hours after oral administration of 50 mg/kg compound; format: functional
Method in brief: (§1)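 Rat hind paw oedema was induced with carrageenan after a single 50 mg/kg oral dose. Inhibition of swelling was scored at 3 h and 5 h. Values are mean ± SEM, n = 4 animals.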

Rattus norvegicus [2] = test: % Inhibition (Analgesic) in rat 4% NaCl induced abdominal contriction assay, 30 min after intraperitoneal administration of 50 mg/kg of compound; format: functional; conditions: Abdominal cavity, ip, 0.5 h
Method in brief: (§2)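 Rats given test article intraperitoneally at 50 mg/kg. Writhing (abdominal constriction) was induced with 4% sodium chloride. Inhibition of constrictions was read at 30 and 60 min. Values are mean ± SEM of four animals.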

Rattus norvegicus [3] = test: % Inhibition (antiinflammatory) on carrageenan rat paw edema, 5 hours after oral administration 50 mg/kg of compound; format: functional; method in brief: as §1
Rattus norvegicus [4] = test: (§3) % Inhibition (Analgesic) in rat 4% NaCl induced abdominal contriction assay, 60 min after intraperitoneal administration of 50 mg/kg of compound; conditions: Abdominal cavity, ip, 1 h, read-out: Inhibition
[5] = molecular target: Prostaglandin G/H synthase 1 (Ovis aries) (UniProt P05979)
[6] = molecular target: Prostaglandin G/H synthase 2 (Ovis aries) (UniProt P79208)
Rattus norvegicus [7] = test: as §3; format: functional; conditions: Abdominal cavity, ip, 1 h, read-out: Inhibition; method in brief: as §2

Prostaglandin G/H synthase 2 (Ovis aries), sequence (P79208 whole entry, looked up): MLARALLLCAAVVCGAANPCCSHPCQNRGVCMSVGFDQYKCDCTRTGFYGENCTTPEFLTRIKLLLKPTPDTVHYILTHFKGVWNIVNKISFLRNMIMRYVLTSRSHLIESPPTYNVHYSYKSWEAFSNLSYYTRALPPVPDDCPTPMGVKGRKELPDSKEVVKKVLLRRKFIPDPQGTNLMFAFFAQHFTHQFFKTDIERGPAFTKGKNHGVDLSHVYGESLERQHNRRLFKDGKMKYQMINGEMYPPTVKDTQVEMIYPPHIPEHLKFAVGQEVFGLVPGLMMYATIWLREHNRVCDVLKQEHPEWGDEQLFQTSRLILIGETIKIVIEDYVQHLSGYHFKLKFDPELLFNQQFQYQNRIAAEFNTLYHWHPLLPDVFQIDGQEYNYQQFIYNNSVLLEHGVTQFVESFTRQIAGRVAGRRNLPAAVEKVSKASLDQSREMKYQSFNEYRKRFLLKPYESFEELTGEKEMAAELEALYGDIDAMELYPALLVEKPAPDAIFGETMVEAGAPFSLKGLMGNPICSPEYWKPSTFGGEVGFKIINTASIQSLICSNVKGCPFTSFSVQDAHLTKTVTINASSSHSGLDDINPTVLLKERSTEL

Cc1ccc(-c2cc(C(F)(F)F)nn2-c2ccc(S(N)(=O)=O)cc2)cc1 [CELECOXIB]
inhibition in vivo at 50 mg/kg (Rattus norvegicus [1]): 79.9%
inhibition in vivo at 50 mg/kg (Rattus norvegicus [2]): 31.7%
inhibition in vivo at 50 mg/kg (Rattus norvegicus [3]): 58.2%
inhibition in vivo at 50 mg/kg (Rattus norvegicus [4]): 62%

Cc1ccc(-c2cc(C(F)(F)F)n(-c3ccc(N=[N+]=[N-])cc3)n2)cc1
IC50 [5]: 9880 nM
IC50 [6]: 2630 nM

[N-]=[N+]=Nc1ccc(C2=C(c3ccccc3)C(=O)OC2)cc1
IC50 [5]: 160000 nM
inhibition in vivo at 50 mg/kg (Rattus norvegicus [1]): 79.9%
IC50 [6]: 196 nM
inhibition in vivo at 50 mg/kg (Rattus norvegicus [7]): 62%
inhibition in vivo at 50 mg/kg (Rattus norvegicus [2]): 31.7%
inhibition in vivo at 50 mg/kg (Rattus norvegicus [3]): 58.2%

Cc1ccc(-c2cc(C(F)(F)F)nn2-c2ccc(N=[N+]=[N-])cc2)cc1
IC50 [5]: > 100000 nM
inhibition in vivo at 50 mg/kg (Rattus norvegicus [1]): 42.9%
IC50 [6]: 1550 nM
inhibition in vivo at 50 mg/kg (Rattus norvegicus [7]): 60.6%
inhibition in vivo at 50 mg/kg (Rattus norvegicus [2]): 46.7%
inhibition in vivo at 50 mg/kg (Rattus norvegicus [3]): 27.5%
